{"source": "ChEMBL document CHEMBL4699522", "about": "“Androsamide, a Cyclic Tetrapeptide from a Marine Nocardiopsis sp., Suppresses Motility of Colorectal Cancer Cells” (J Nat Prod, 2020)", "key": {"[1]": {"tested_on": "Caco-2", "assay": "Inhibition of epithelial-mesenchymal transition in human Caco-2 cells assessed as decrease in N-cadherin protein expression at 0.65 to 1.3 uM after 24 hrs by Western blot analysis", "format": "functional, cell-based", "details": "dose microM 0.65-1.3, time 24.0 hrs", "procedure,_shortened": "(§1)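 2 × 10^5 Caco2 cells per well treated 24 h at nontoxic concentrations. Lysates separated by SDS-PAGE and probed with primary antibodies, then HRP-conjugated secondaries. Luminescence band densities normalized to α-tubulin and compared with DMSO-treated cells. Means ± SEM, n = 3.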"}, "[2]": {"tested_on": "Caco-2", "assay": "Inhibition of epithelial-mesenchymal transition in human Caco-2 cells assessed as decrease in vimentin mRNA expression after 24 hrs by qRT-PCR analysis", "format": "functional, cell-based", "details": "dose microM 0.65-1.3, time 24.0 hrs", "procedure,_shortened": "(§2)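 Caco2 treated 24 h at 0.65 or 1.3 μM. Total RNA isolated, and 1 μg reverse-transcribed. Quantified by SYBR green real-time PCR. Fold change derived from cycle-threshold values, normalized to GAPDH, and compared with DMSO-treated cells. Means ± SEM, n = 3.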"}, "[3]": {"tested_on": "Caco-2", "assay": "Inhibition of epithelial-mesenchymal transition in human Caco-2 cells assessed as decrease in Twist mRNA expression at 0.65 to 1.3 uM after 24 hrs by qRT-PCR analysis", "format": "functional, cell-based", "details": "dose microM 0.65-1.3, time 24.0 hrs", "procedure,_shortened": "as §2"}, "[4]": {"tested_on": "HCT-116", "assay": "Cytotoxicity against human HCT-116 cells assessed as reduction in cell viability after 48 hrs by MTT assay", "format": "functional, cell-based", "procedure,_shortened": "(§3)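 MTT read-out. Cells seeded at (2-3) × 10^3/well, incubated 12 h, then exposed to 3.125–100 μM for 48 h, with MTT added for the final 4 h. Absorbance read at 540 nm. Viability is normalized to DMSO-treated cells. IC50 computed by statistical software. Means ± SEM, n = 3. AGS cells were grown in RPMI, Caco2 and HCT116 in DMEM, all with 10% FBS, at 37 °C and 5% CO2.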"}, "[5]": {"tested_on": "Caco-2", "assay": "Inhibition of epithelial-mesenchymal transition in human Caco-2 cells assessed as decrease in ZEB2 mRNA expression at 0.65 to 1.3 uM after 24 hrs by qRT-PCR analysis", "format": "functional, cell-based", "details": "dose microM 0.65-1.3, time 24.0 hrs", "procedure,_shortened": "as §2"}, "[6]": {"tested_on": "Caco-2", "assay": "Inhibition of epithelial-mesenchymal transition in human Caco-2 cells assessed as increase in E-cadherin protein expression at 0.65 to 1.3 uM after 24 hrs by Western blot analysis", "format": "functional, cell-based", "details": "dose microM 0.65-1.3, time 24.0 hrs", "procedure,_shortened": "as §1"}, "[7]": {"tested_on": "Caco-2", "assay": "Inhibition of epithelial-mesenchymal transition in human Caco-2 cells assessed as decrease in Snail mRNA expression at 0.65 to 1.3 uM after 24 hrs by qRT-PCR analysis", "format": "functional, cell-based", "details": "dose microM 0.65-1.3, time 24.0 hrs", "procedure,_shortened": "as §2"}, "[8]": {"tested_on": "Caco-2", "assay": "Inhibition of cell migration in human Caco-2 cells after 6 hrs by K1-Fluo RT fluorescence confocal microscope based transwell assay", "format": "functional", "details": "dose microM 0.15-1.3, time 6.0 hrs", "procedure,_shortened": "(§4)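 Migration through uncoated Boyden chambers. (2.0-2.5) × 10^5 Caco2 cells seeded in medium with 0.2% BSA. The lower chamber holds 0.2% BSA medium plus 10 μg/mL fibronectin as chemoattractant. Treated at 0.15, 0.65 or 1.3 μM for 6 h at 37 °C. Migrated cells fixed, Diff-Quick stained and counted in five random fields by confocal microscopy. Expressed relative to DMSO control; triplicate.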"}, "[9]": {"tested_on": "AGS", "assay": "Cytotoxicity against human AGS cells assessed as reduction in cell viability after 48 hrs by MTT assay", "format": "functional, cell-based", "procedure,_shortened": "as §3"}, "[10]": {"tested_on": "Caco-2", "assay": "Inhibition of epithelial-mesenchymal transition in human Caco-2 cells assessed as decrease in N-cadherin mRNA expression after 24 hrs by qRT-PCR analysis", "format": "functional, cell-based", "details": "dose microM 0.65-1.3, time 24.0 hrs", "procedure,_shortened": "as §2"}, "[11]": {"tested_on": "Caco-2", "assay": "Inhibition of epithelial-mesenchymal transition in human Caco-2 cells assessed as decrease in Slug mRNA expression at 0.65 to 1.3 uM after 24 hrs by qRT-PCR analysis", "format": "functional, cell-based", "details": "dose microM 0.65-1.3, time 24.0 hrs", "procedure,_shortened": "as §2"}, "[12]": {"tested_on": "Caco-2", "assay": "Inhibition of epithelial-mesenchymal transition in human Caco-2 cells assessed as decrease in Twist protein expression at 0.65 to 1.3 uM after 24 hrs by Western blot analysis", "format": "functional, cell-based", "details": "dose microM 0.65-1.3, time 24.0 hrs", "procedure,_shortened": "as §1"}, "[13]": {"tested_on": "Caco-2", "assay": "Inhibition of cell migration in human Caco-2 cells at 1.3 uM after 24 hrs by fluorescence microscope based Boyden-Chamber cell migration assay relative to control", "format": "functional", "procedure,_shortened": "(§5)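 Boyden chambers coated with 1% gelatin. Caco2 seeded at 2.5 × 10^6 cells/mL in 0.2% BSA medium; the lower chamber has 0.2% BSA medium with 10 μg/mL fibronectin. Exposed to 0.15, 0.65 or 1.3 μM for 24 h at 37 °C. Invaded cells fixed, Diff-Quick stained and counted in five random fields by fluorescence microscopy. Expressed relative to DMSO control; three replicates.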"}, "[14]": {"tested_on": "Caco-2", "assay": "Inhibition of cell motility in human Caco-2 cells assessed as reduction in RAC2 mRNA expression at 0.65 to 1.3 uM by RT2 Profiler PCR Array", "format": "functional, cell-based", "details": "dose microM 0.65-1.3"}, "[15]": {"tested_on": "Caco-2", "assay": "Inhibition of epithelial-mesenchymal transition in human Caco-2 cells assessed as decrease in ZEB1 mRNA expression at 0.65 to 1.3 uM after 24 hrs by qRT-PCR analysis", "format": "functional, cell-based", "details": "dose microM 0.65-1.3, time 24.0 hrs", "procedure,_shortened": "as §2"}, "[16]": {"tested_on": "HCT-116", "assay": "Induction of apoptosis in human HCT-116 cells at 21 to 26 uM after 6 hrs by annexin V-FITC/propidium iodide staining based flow cytometric analysis", "format": "functional, cell-based", "details": "dose microM 21-26, time 6.0 hrs"}, "[17]": {"tested_on": "Caco-2", "assay": "Cytotoxicity against human Caco-2 cells assessed as reduction in cell viability after 48 hrs by MTT assay", "format": "functional, cell-based", "procedure,_shortened": "as §3"}, "[18]": {"tested_on": "Caco-2", "assay": "Inhibition of cell migration in human Caco-2 cells after 24 hrs by fluorescence microscope based Boyden-Chamber cell migration assay", "format": "functional", "details": "dose microM 0.15-1.3, time 24.0 hrs", "procedure,_shortened": "as §5"}, "[19]": {"tested_on": "Caco-2", "assay": "Inhibition of epithelial-mesenchymal transition in human Caco-2 cells assessed as decrease in Snail protein expression at 0.65 to 1.3 uM after 24 hrs by Western blot analysis", "format": "functional, cell-based", "details": "dose microM 0.65-1.3, time 24.0 hrs", "procedure,_shortened": "as §1"}, "[20]": {"tested_on": "Caco-2", "assay": "Induction of apoptosis in human Caco-2 cells at 13 to 16 uM after 6 hrs by annexin V-FITC/propidium iodide staining based flow cytometric analysis", "format": "functional, cell-based", "details": "dose microM 13-16, time 6.0 hrs"}, "[21]": {"tested_on": "Caco-2", "assay": "Inhibition of cell migration in human Caco-2 cells at 1.3 uM after 6 hrs by K1-Fluo RT fluorescence confocal microscope based transwell assay relative to control", "format": "functional", "procedure,_shortened": "as §4"}, "[22]": {"tested_on": "Caco-2", "assay": "Inhibition of cell motility in human Caco-2 cells assessed as reduction in CAPN1 mRNA expression at 0.65 to 1.3 uM by RT2 Profiler PCR Array", "format": "functional, cell-based", "details": "dose microM 0.65-1.3"}, "[23]": {"tested_on": "Caco-2", "assay": "Inhibition of epithelial-mesenchymal transition in human Caco-2 cells assessed as increase in E-cadherin mRNA expression after 24 hrs by qRT-PCR analysis", "format": "functional, cell-based", "details": "dose microM 0.65-1.3, time 24.0 hrs", "procedure,_shortened": "as §2"}}, "note": "Active and inactive are the calls of the source. Non-standard residues stand in square brackets, D forms with d. Residues, ends and D or L forms follow the SMILES beside them. NMeTrp(4-OMe) = CN[C@@H](Cc1c[nH]c2cccc(OC)c12)C(=O)O; NMeM = CN[C@@H](CCSC)C(=O)O", "data": [{"smiles": "CC[C@H](C)[C@@H]1NC(=O)[C@H]([C@@H](C)O)NC(=O)[C@H](Cc2c[nH]c3cccc(OC)c23)N(C)C(=O)[C@H](CCSC)N(C)C1=O", "note": "(cyclo(I[NMeM][NMeTrp(4-OMe)]T))", "values": [{"measurement": "inhibition", "setting": "[1]", "value": "Active"}, {"measurement": "inhibition", "setting": "[2]", "value": "Dose-dependent effect"}, {"measurement": "inhibition", "setting": "[3]", "value": "Active"}, {"measurement": "Activity", "setting": "[4]", "value": "Dose-dependent effect"}, {"measurement": "IC50", "setting": "[4]; HCT-116, 48 h", "value": 21, "unit": "µM"}, {"measurement": "inhibition", "setting": "[5]", "value": "Active"}, {"measurement": "inhibition", "setting": "[6]", "value": "Active"}, {"measurement": "inhibition", "setting": "[7]", "value": "Active"}, {"measurement": "inhibition", "setting": "[8]", "value": "Dose-dependent effect"}, {"measurement": "Activity", "setting": "[9]", "value": "Dose-dependent effect"}, {"measurement": "IC50", "setting": "[9]", "value": 18, "unit": "µM"}, {"measurement": "inhibition", "setting": "[10]", "value": "Dose-dependent effect"}, {"measurement": "inhibition", "setting": "[11]", "value": "Active"}, {"measurement": "inhibition", "setting": "[12]", "value": "Active"}, {"measurement": "inhibition at 1.3 µM", "setting": "[13]", "value": 45, "unit": "%"}, {"measurement": "inhibition", "setting": "[14]", "value": "Active"}, {"measurement": "inhibition", "setting": "[15]", "value": "Active"}, {"measurement": "Activity", "setting": "[16]", "value": "Active"}, {"measurement": "Activity", "setting": "[17]", "value": "Dose-dependent effect"}, {"measurement": "IC50", "setting": "[17]; Caco-2, 48 h", "value": 13, "unit": "µM"}, {"measurement": "inhibition", "setting": "[18]", "value": "Dose-dependent effect"}, {"measurement": "inhibition", "setting": "[19]", "value": "Active"}, {"measurement": "Activity", "setting": "[20]", "value": "Active"}, {"measurement": "inhibition at 1.3 µM", "setting": "[21]", "value": 50, "unit": "%"}, {"measurement": "inhibition", "setting": "[22]", "value": "Active"}, {"measurement": "inhibition", "setting": "[23]", "value": "Dose-dependent effect"}]}]}
